Source: ChEMBL document CHEMBL3751780, “Rational design, synthesis and in vitro evaluation of allylidene hydrazinecarboximidamide derivatives as BACE-1 inhibitors” (Bioorg Med Chem Lett, 2016)
Activity calls are given as the source filed them. No cut-off for these calls is given here.

How the values were obtained:
Beta-secretase 1 [1] = target: T1, Beta-secretase 1 (Homo sapiens, UniProt P56817); assay: Inhibition of human BACE1 (1 to 460 residues) using APP-based peptide as substrate at 10 uM incubated for 60 mins by FRET analysis
T1 sequence (P56817 whole entry, the tested form may be a part): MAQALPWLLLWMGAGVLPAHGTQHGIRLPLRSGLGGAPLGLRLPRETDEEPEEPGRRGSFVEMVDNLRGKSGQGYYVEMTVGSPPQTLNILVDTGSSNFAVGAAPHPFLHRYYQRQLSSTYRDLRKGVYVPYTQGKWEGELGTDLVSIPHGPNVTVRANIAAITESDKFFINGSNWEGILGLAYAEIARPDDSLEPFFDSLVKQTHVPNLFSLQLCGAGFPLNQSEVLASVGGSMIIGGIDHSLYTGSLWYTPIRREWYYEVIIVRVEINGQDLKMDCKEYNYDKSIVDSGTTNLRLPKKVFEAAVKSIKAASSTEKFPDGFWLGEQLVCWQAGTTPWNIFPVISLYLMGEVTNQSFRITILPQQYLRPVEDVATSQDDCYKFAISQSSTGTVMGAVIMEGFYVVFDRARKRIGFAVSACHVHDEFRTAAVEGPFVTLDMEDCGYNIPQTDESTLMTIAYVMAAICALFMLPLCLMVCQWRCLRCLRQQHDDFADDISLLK
Method in brief: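 Measured by FRET. Test compounds were screened at one fixed concentration and reported as percent inhibition, given as mean ± SD of triplicate experiments performed independently.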

[2] = Cytotoxicity against human […] cells at 10 uM after 24 hrs by MTT assay; assay type: cell-based
Beta-secretase 1 [3] = target: T1, Beta-secretase 1; assay: Inhibition of human BACE1 (1 to 460 residues) using APP-based peptide as substrate incubated for 60 mins by FRET analysis

| SMILES | inhibition (Beta-secretase 1 [1]) | IC50 (Beta-secretase 1 [3]) [µM] | Activity [2] |
| --- | --- | --- | --- |
| Cc1ccc(C(/C=C/c2ccc(N(C)C)cc2)=N\NC(=N)N)cc1 | 10.8% |  | Non-toxic |
| N=C(N)N/N=C(/C=C/c1ccccc1)c1ccc(Cl)cc1 | 18% |  | Non-toxic |
| N=C(N)N/N=C(/C=C/c1cccc([N+](=O)[O-])c1)c1ccccc1 | 47.9% |  | Non-toxic |
| N=C(N)N/N=C(/C=C/c1ccccc1)c1cccc(O)c1 |  |  | Non-toxic |
| N=C(N)N/N=C(/C=C/c1ccccc1)c1cccc([N+](=O)[O-])c1 | 23.4% |  | Non-toxic |
| COc1ccc(/C=C/C(=N/NC(=N)N)c2ccc([N+](=O)[O-])cc2)cc1OC | 61.2% |  | Non-toxic |
| COc1ccc(/C=C/C(=N/NC(=N)N)c2ccc(Cl)cc2Cl)cc1OC | 21.8% |  | Non-toxic |
| N=C(N)N/N=C(/C=C/c1cccc([N+](=O)[O-])c1)c1ccc(Cl)cc1Cl | 5.4% |  | Non-toxic |
| CN(C)c1ccc(/C=C/C(=N/NC(=N)N)c2ccc([N+](=O)[O-])cc2)cc1 | 23.9% |  | Non-toxic |
| N=C(N)N/N=C(/C=C/c1ccccc1)c1ccc([N+](=O)[O-])cc1 | 13.5% |  | Non-toxic |
| N=C(N)N/N=C(/C=C/c1cccc([N+](=O)[O-])c1)c1ccc([N+](=O)[O-])cc1 | 62.1% |  | Non-toxic |
| CN(C)c1ccc(/C=C/C(=N/NC(=N)N)c2cccc([N+](=O)[O-])c2)cc1 | 28% |  | Non-toxic |
| COc1ccc(C(/C=C/c2cccc([N+](=O)[O-])c2)=N\NC(=N)N)cc1 | 11% |  | Non-toxic |
| COc1ccc(/C=C/C(=N/NC(=N)N)c2cccc([N+](=O)[O-])c2)cc1OC | 45.8% |  | Non-toxic |
| N=C(N)N/N=C(/C=C/c1cccc([N+](=O)[O-])c1)c1cccc(Br)c1 | 10.8% |  | Non-toxic |

Further lines, with some results ahead:

| inhibition (Beta-secretase 1 [1]) | IC50 (Beta-secretase 1 [3]) [µM] | SMILES | Activity [2] |
| --- | --- | --- | --- |
| 10.3% |  | COc1ccc(C(/C=C/c2cc(OC)ccc2OC)=N\NC(=N)N)cc1 | Non-toxic |
| 10.8% |  | N=C(N)N/N=C(/C=C/c1ccccc1)c1ccccc1 | Non-toxic |
| 25.9% |  | COc1ccc(/C=C/C(=N/NC(=N)N)c2cccc(Br)c2)cc1OC | Non-toxic |
| inactive |  | CN(C)c1ccc(/C=C/C(=N/NC(=N)N)c2ccccc2)cc1 | Non-toxic |
| 23.9% |  | COc1ccc(OC)c(/C=C/C(=N/NC(=N)N)c2cccc(Br)c2)c1 | Non-toxic |
| 42.1% |  | COc1ccc(/C=C/C(=N/NC(=N)N)c2ccccc2)cc1OC | Non-toxic |
| 78.2% | 6.42 | COc1ccc(/C=C/C(=N/NC(=N)N)c2ccc(Cl)cc2)cc1OC | Non-toxic |
| 32.6% |  | COc1ccc(OC)c(/C=C/C(=N/NC(=N)N)c2ccccc2)c1 | Non-toxic |
